Test results from ChEMBL document CHEMBL5230178, “6-Bromoindirubin-3'-oxime derivatives are highly active colistin adjuvants against Klebsiella pneumoniae” (RSC Med Chem, 2023).
Active and inactive are the calls of the source. The rule behind the calls is not given here.

Legend:
Klebsiella pneumoniae [1] = experiment: Potentiation of colistin-induced antibacterial activity against colistin resistant Klebsiella pneumoniae B9 assessed as colistin MIC at 5 uM incubated for 16 hrs by broth microdilution method; format: functional
How it was run: (§1)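 Bacteria grown 6 h in CAMHB, diluted to 5×10^5 CFU/mL. Fixed adjuvant concentration added from DMSO stock; an undosed aliquot gives the colistin MIC alone. Colistin serially two-fold diluted in the compound-dosed suspension. MIC taken at 90% growth inhibition versus untreated wells. Fold change is colistin MIC alone over MIC with adjuvant. Duplicate, repeated at least twice.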

Klebsiella pneumoniae [2] = experiment: Potentiation of colistin-induced antibacterial activity against colistin-resistant Klebsiella pneumoniae B9 assessed as fold change in colistin MIC at 5 uM incubated for 16 hrs by broth microdilution method; format: functional; how it was run: as §1
Klebsiella pneumoniae [3] = experiment: Antibacterial activity against Klebsiella pneumoniae B9 assessed as inhibition of bacterial growth incubated for 16 hrs by broth microdilution method; format: functional
How it was run: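 Broth microdilution in CAMHB. Six-hour culture diluted to 5×10^5 CFU/mL, compound added from DMSO stock, two-fold serial dilution. MIC is the lowest concentration giving 90% growth inhibition versus untreated wells. Run in duplicate, repeated at least twice.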

Acinetobacter baumannii [4] = experiment: Antimicrobial activity against colistin resistant Acinetobacter baumannii 3941 assessed as inhibition of microbial growth incubated for 16 hrs by broth microdilution method; format: functional, organism-based
How it was run: (§2)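 Bacteria grown 6 h in cation-adjusted Mueller Hinton broth (CAMHB), subcultured to 5×10^5 CFU/mL. Compound added from DMSO stock and serially two-fold diluted in the culture. Incubated stationary at 37 °C for 16 h. MIC taken as the lowest concentration giving 90% growth inhibition versus untreated wells. Duplicate, repeated at least twice.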

Klebsiella pneumoniae [5] = experiment: Potentiation of colistin-induced antibacterial activity against colistin-resistant Klebsiella pneumoniae B9 assessed as fold change in colistin MIC at 1 uM incubated for 16 hrs by broth microdilution method; format: functional; how it was run: as §1
Klebsiella pneumoniae [6] = experiment: Potentiation of colistin-induced antibacterial activity against colistin resistant Klebsiella pneumoniae C3 assessed as colistin MIC at 5 uM incubated for 16 hrs by broth microdilution method; format: functional; how it was run: as §1
Escherichia coli [7] = experiment: Antimicrobial activity against colistin resistant Escherichia coli 25922 harbouring mcr-1 gene assessed as inhibition of microbial growth incubated for 16 hrs by broth microdilution method; format: functional, organism-based; how it was run: as §2
Pseudomonas aeruginosa [8] = experiment: Antimicrobial activity against colistin resistant Pseudomonas aeruginosa TRPA 162 assessed as inhibition of microbial growth incubated for 16 hrs by broth microdilution method; format: functional, organism-based; how it was run: as §2
Acinetobacter baumannii [9] = experiment: Potentiation of colistin-induced antimicrobial activity against colistin resistant Acinetobacter baumannii 3941 assessed as assessed as colistin MIC at 5 uM incubated for 16 hrs by broth microdilution method; format: functional; how it was run: as §1
Klebsiella pneumoniae [10] = experiment: Potentiation of colistin-induced antibacterial activity against colistin resistant Klebsiella pneumoniae F9 assessed as colistin MIC at 5 uM incubated for 16 hrs by broth microdilution method; format: functional; how it was run: as §1
Klebsiella pneumoniae [11] = experiment: Potentiation of colistin-induced antibacterial activity against colistin resistant Klebsiella pneumoniae F2210291 harbouring mcr-1 gene assessed as colistin MIC at 5 uM incubated for 16 hrs by broth microdilution method; format: functional; how it was run: as §1
Escherichia coli [12] = experiment: Potentiation of colistin-induced antimicrobial activity against colistin resistant Escherichia coli 25922 harbouring mcr-1 gene assessed as colistin MIC at 5 uM incubated for 16 hrs by broth microdilution method; format: functional; how it was run: as §1
Klebsiella pneumoniae [13] = experiment: Potentiation of colistin-induced antibacterial activity against colistin resistant Klebsiella pneumoniae I2 assessed as colistin MIC at 5 uM incubated for 16 hrs by broth microdilution method; format: functional; how it was run: as §1
Klebsiella pneumoniae [14] = experiment: Potentiation of colistin-induced antibacterial activity against colistin-resistant Klebsiella pneumoniae B9 assessed as fold change in colistin MIC at 3 uM incubated for 16 hrs by broth microdilution method; format: functional; how it was run: as §1
Klebsiella pneumoniae [15] = experiment: Potentiation of colistin-induced antibacterial activity against colistin-resistant Klebsiella pneumoniae B9 assessed as colistin MIC at 1 uM incubated for 16 hrs by broth microdilution method; format: functional; how it was run: as §1
Pseudomonas aeruginosa [16] = experiment: Potentiation of colistin-induced antimicrobial activity against colistin-resistant Pseudomonas aeruginosa TRPA 162 assessed as colistin MIC at 5 uM incubated for 16 hrs by broth microdilution method; format: functional; how it was run: as §1
Klebsiella pneumoniae [17] = experiment: Potentiation of colistin-induced antibacterial activity against colistin-resistant Klebsiella pneumoniae B9 assessed as colistin MIC at 3 uM incubated for 16 hrs by broth microdilution method; format: functional; how it was run: as §1
Klebsiella pneumoniae [18] = experiment: Antibacterial activity against colistin resistant Klebsiella pneumoniae I2 assessed as inhibition of bacterial growth incubated for 16 hrs by broth microdilution method; format: functional, organism-based; how it was run: as §2
Klebsiella pneumoniae [19] = experiment: Antibacterial activity against colistin resistant Klebsiella pneumoniae C3 assessed as inhibition of bacterial growth incubated for 16 hrs by broth microdilution method; format: functional, organism-based; how it was run: as §2
Klebsiella pneumoniae [20] = experiment: Antibacterial activity against colistin resistant Klebsiella pneumoniae F2210291 harbouring mcr-1 gene assessed as inhibition of bacterial growth incubated for 16 hrs by broth microdilution method; format: functional, organism-based; how it was run: as §2
Klebsiella pneumoniae [21] = experiment: Antibacterial activity against colistin resistant Klebsiella pneumoniae F9 assessed as inhibition of bacterial growth incubated for 16 hrs by broth microdilution method; format: functional, organism-based; how it was run: as §2

Compound	MIC (Klebsiella pneumoniae [1])	fold change (FC) (Klebsiella pneumoniae [2])	MIC (Klebsiella pneumoniae [3])	fold change (FC) (Klebsiella pneumoniae [14])	MIC (Klebsiella pneumoniae [15])	MIC (Klebsiella pneumoniae [17])	other results
O=C1Nc2cc(Br)ccc2/C1=C1/Nc2cc(Br)ccc2/C1=N\O	8 µg/mL	64	> 200 µM				
O=C1Nc2cc(Br)ccc2/C1=C1/Nc2c(Cl)cccc2/C1=N\O	1 µg/mL	512	> 200 µM	256	32 µg/mL	2 µg/mL	Activity (Acinetobacter baumannii [4]): inactive; fold change (FC) (Klebsiella pneumoniae [5]): 16; MIC (Klebsiella pneumoniae [6]): 4 µg/mL; Activity (Escherichia coli [7]): inactive; Activity (Pseudomonas aeruginosa [8]): inactive; MIC (Acinetobacter baumannii [9]): > 16 µg/mL; MIC (Klebsiella pneumoniae [10]): 4 µg/mL; MIC (Klebsiella pneumoniae [11]): 2 µg/mL; MIC (Escherichia coli [12]): 2 µg/mL; MIC (Klebsiella pneumoniae [13]): 4 µg/mL; MIC (Pseudomonas aeruginosa [16]): > 16 µg/mL
O=C1Nc2cc(Cl)ccc2/C1=C1/Nc2ccccc2/C1=N\O	4 µg/mL	128	> 200 µM				
O=C1Nc2cc(Br)ccc2/C1=C1/Nc2ccc(-c3ccccc3)cc2/C1=N\O	> 16 µg/mL		> 200 µM				
O=C1Nc2cc(F)ccc2/C1=C1/Nc2ccccc2/C1=N\O	> 16 µg/mL		> 200 µM				
O=C1Nc2c(Cl)cccc2/C1=C1/Nc2ccccc2/C1=N\O	> 16 µg/mL		> 200 µM				
O=C1Nc2c(Br)cccc2/C1=C1/Nc2ccccc2/C1=N\O	> 16 µg/mL		> 200 µM				
O=C1Nc2ccccc2/C1=C1/Nc2ccccc2/C1=N\O	> 16 µg/mL		> 200 µM				
COLISTIN			512 µg/mL				MIC (Acinetobacter baumannii [4]): 1020 µg/mL; MIC (Klebsiella pneumoniae [18]): 512 µg/mL; MIC (Escherichia coli [7]): 16 µg/mL; MIC (Pseudomonas aeruginosa [8]): 1020 µg/mL; MIC (Klebsiella pneumoniae [19]): 128 µg/mL; MIC (Klebsiella pneumoniae [20]): 16 µg/mL; MIC (Klebsiella pneumoniae [21]): 256 µg/mL
O=C1Nc2cc(Br)ccc2/C1=C1/Nc2c(Br)cccc2/C1=N\O	1 µg/mL	512	> 200 µM	256	32 µg/mL	2 µg/mL	Activity (Acinetobacter baumannii [4]): inactive; fold change (FC) (Klebsiella pneumoniae [5]): 16; MIC (Klebsiella pneumoniae [6]): 4 µg/mL; Activity (Escherichia coli [7]): inactive; Activity (Pseudomonas aeruginosa [8]): inactive; MIC (Acinetobacter baumannii [9]): > 16 µg/mL; MIC (Klebsiella pneumoniae [10]): 4 µg/mL; MIC (Klebsiella pneumoniae [11]): 2 µg/mL; MIC (Escherichia coli [12]): 1 µg/mL; MIC (Klebsiella pneumoniae [13]): 4 µg/mL; MIC (Pseudomonas aeruginosa [16]): > 16 µg/mL
Cc1ccc2c(c1)NC(=O)/C2=C1\Nc2ccccc2\C1=N/O	> 16 µg/mL		> 200 µM				
O=C1Nc2cc(Br)ccc2/C1=C1/Nc2c(F)cccc2/C1=N\O	2 µg/mL	256	> 200 µM	256	> 64 µg/mL	2 µg/mL	Activity (Acinetobacter baumannii [4]): inactive; MIC (Klebsiella pneumoniae [6]): 4 µg/mL; Activity (Escherichia coli [7]): inactive; Activity (Pseudomonas aeruginosa [8]): inactive; MIC (Acinetobacter baumannii [9]): > 16 µg/mL; MIC (Klebsiella pneumoniae [10]): 4 µg/mL; MIC (Klebsiella pneumoniae [11]): 2 µg/mL; MIC (Escherichia coli [12]): 2 µg/mL; MIC (Klebsiella pneumoniae [13]): 4 µg/mL; MIC (Pseudomonas aeruginosa [16]): > 16 µg/mL
O=C1Nc2cc(Br)ccc2/C1=C1/Nc2ccc(F)cc2/C1=N\O	2 µg/mL	256	> 200 µM	16	> 64 µg/mL	32 µg/mL	
O=C1Nc2cc(Br)ccc2/C1=C1/Nc2c(cccc2C(F)(F)F)/C1=N\O	2 µg/mL	256	> 200 µM	128	64 µg/mL	4 µg/mL	
O=C1Nc2cc(Br)ccc2/C1=C1/Nc2c(Cl)cc(Cl)cc2/C1=N\O	> 16 µg/mL		> 200 µM				
